# Test results from ChEMBL document CHEMBL1649302, “New small-molecule inhibitor class targeting human immunodeficiency virus type 1 virion maturation” (Antimicrob Agents Chemother, 2009).
# Activity calls are given as the source filed them. The rule behind the calls is not given here.
# Assays:
# [1] = test system: Human immunodeficiency virus 1; assay: Antiviral activity against HIV1 3B infected in human MT2 cells assessed as protection against virus-induced cytopathogenicity after 6 days by XTT assay; type: functional, organism-based; conditions: Human immunodeficiency virus 1, 3B, MT2, 144 h
# Outline: (§1)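 Host cells were infected with NL4-3 or IIIB (MOI 0.08) or RF (MOI 0.025–0.819) and seeded at 2 × 10⁴/well onto half-log compound dilutions. After 6 days, XTT/PMS was added for 4 h and formazan was read at 450 nm. EC50 was the concentration giving 50% of the formazan of uninfected, compound-free cells.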
# [2] = test system: Human immunodeficiency virus 1; assay: Antiviral activity against HIV1 RF infected in human CEM-SS cells assessed as protection against virus-induced cytopathogenicity after 6 days by XTT assay; type: functional, organism-based; conditions: Human immunodeficiency virus 1, RF, 144 h; outline: as §1
# [3] = test system: Human immunodeficiency virus 1; assay: Antiviral activity against HIV1 RF infected in human MT2 cells assessed as protection against virus-induced cytopathogenicity after 6 days by XTT assay; type: functional, organism-based; conditions: Human immunodeficiency virus 1, RF, MT2, 144 h; outline: as §1
# [4] = test system: Human immunodeficiency virus 1; assay: Antiviral activity against HIV1 92HT599 infected in human MT2 cells assessed as inhibition of viral p24 antigen production after 5 days; type: functional, organism-based; conditions: Human immunodeficiency virus 1, 92HT599, MT2, 120 h
# Outline: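 PM1 cells (NL4-3, Ba-L) or MT-2 cells (92HT594, 92HT599) were infected at MOI 0.16 for 2 h and washed. They were plated at 1 × 10⁴ cells/well (2 × 10⁵/ml) onto half-log compound dilutions. Supernatant p24 was quantified by ELISA at day 5. EC50 was the concentration giving a 50% decrease versus infected, compound-free cells.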
# [5] = Therapeutic index, ratio of CC50 for human MT2 cells to EC50 for HIV1 92HT599 infected in human MT2 cells; type: cell-based; conditions: read-out: TI
# Outline: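 TI was the mean CC50 (XTT, uninfected MT-2) divided by the mean EC50, determined for each cell line in each experiment.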
# [6] = test system: Human immunodeficiency virus 1; assay: Antiviral activity against HIV1 NL4-3 infected in HEK293 cells assessed as decrease in virus production at 2 times EC90 after 72 hrs by beta-galactosidase reporter gene assay; type: functional
# [7] = test system: Human immunodeficiency virus 1; assay: Antiviral activity against HIV1 assessed as inhibition of virion maturation-associated CA/SP1 processing at 2 times EC90; type: functional, organism-based
# [8] = test system: Human immunodeficiency virus 1; assay: Antiviral activity against wild type HIV1 infected in human HeLa cells assessed as decrease in viral infection after 72 hrs by beta-galactosidase reporter gene assay; type: functional, organism-based; conditions: Human immunodeficiency virus 1, HeLa
# Outline: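 HeLa CD4 LTR/β-Gal cells (1 × 10⁴/well, DMEM + 10% FBS) were pretreated with half-log compound dilutions. They were then infected at MOI 0.03 with single-cycle NL4-3 ΔEnv reporter virus pseudotyped with envelope from HEK 293 cotransfection. EC50 was the concentration halving β-galactosidase activity versus infected untreated cells. Values are mean ± SD or representative of three experiments.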
# [9] = test system: Human immunodeficiency virus 1; assay: Selectivity ratio of EC50 for HIV1 harboring spacer peptide A1V mutant protein infected in human HeLa cells to EC50 for wild type HIV1 infected in human HeLa cells; type: functional
# Outline: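 MT-2 cells were infected for 2 h with wild-type NL4-3 or recombinant NL4-3 carrying CA I201V or SP1 A1V. They were then cocultured with HeLa CD4 LTR/beta-Gal indicator cells in serially diluted compound. Beta-gal reporter was read after 4 days. EC50s are means ± SD of 3–6 experiments. Fold change is mutant EC50 divided by wild-type EC50.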
# [10] = test system: Human immunodeficiency virus 1; assay: Antiviral activity HIV1 92BR014 infected in human PBMC after 7 days by scintillation counting; type: functional, organism-based; conditions: Human immunodeficiency virus 1, 92BR014, 168 h
# Outline: (§2)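 Fresh PBMCs from HIV/HBV-seronegative donors were PHA-stimulated (4 μg/ml, 48–72 h) and kept with IL-2 (20 U/ml), with at least two donors pooled. Cells were seeded at 5 × 10⁴/well and infected (final MOI ≅0.1) with nine compound concentrations in triplicate wells. After 7 days, reverse transcriptase activity was measured in cell-free supernatant.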
# [11] = test system: Human immunodeficiency virus 1; assay: Antiviral activity HIV1 92BR026 infected in human PBMC after 7 days by scintillation counting; type: functional, organism-based; conditions: Human immunodeficiency virus 1, 92BR026, 168 h
# [12] = test system: Human immunodeficiency virus 1; assay: Antiviral activity HIV1 92BR030 infected in human PBMC after 7 days by scintillation counting; type: functional, organism-based; conditions: Human immunodeficiency virus 1, 92BR030, 168 h; outline: as §2
# [13] = test system: Human immunodeficiency virus 1; assay: Antiviral activity HIV1 92US072 infected in human PBMC after 7 days by scintillation counting; type: functional, organism-based; conditions: Human immunodeficiency virus 1, 92US072, 168 h; outline: as §2
# [14] = test system: Human immunodeficiency virus 1; assay: Antiviral activity HIV1 93BR023 infected in human PBMC after 7 days by scintillation counting; type: functional, organism-based; conditions: Human immunodeficiency virus 1, 93BR023, 168 h; outline: as §2
# [15] = Therapeutic index, ratio of CC50 for human PBMC to EC50 for HIV1 3B infected in human PBMC; conditions: read-out: TI
# Outline: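 TI was the mean PBMC CC50 divided by the mean EC50 from the 7-day PBMC reverse transcriptase assay.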
# [16] = Therapeutic index, ratio of CC50 for human PBMC to EC50 for HIV1 NL4-3 infected in human PBMC; conditions: read-out: TI
# Outline: (§3)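 Frozen PHA-stimulated (1.5 μg/ml, 3 days) buffy-coat PBMCs pooled from three or four seronegative donors. Infected with a TCID50-based virus input per 10⁶ cells for 1 h at 37°C, then pelleted and resuspended in 10 ng/ml IL-2. Plated at 4 × 10⁵ cells/ml on compound dilutions for 7 days at 37°C. Supernatant RT measured by Quan-T-RT. TI is mean CC50 divided by mean EC50.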
# [17] = Therapeutic index, ratio of CC50 for human PBMC to EC50 for HIV1 ROJO infected in human PBMC; conditions: read-out: TI
# Outline: (§4)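 PHA-stimulated (4 μg/ml, 48 to 72 h) PBMCs pooled from at least two seronegative donors, kept with 20 U/ml IL-2, plated at 5 × 10⁴ cells/well. Infected with clinical isolate (final MOI ≅0.1) alongside nine compound concentrations in triplicate wells, 7 days. Supernatant reverse transcriptase activity measured. TI is mean PBMC CC50 divided by mean EC50.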
# [18] = Therapeutic index, ratio of CC50 for human PBMC to EC50 for HIV1 92TH014 infected in human PBMC; conditions: read-out: TI; outline: as §4
# [19] = Therapeutic index, ratio of CC50 for human PBMC to EC50 for HIV1 92TH026 infected in human PBMC; conditions: read-out: TI; outline: as §4
# [20] = Therapeutic index, ratio of CC50 for human PBMC to EC50 for HIV1 92US076 infected in human PBMC; conditions: read-out: TI; outline: as §4
# [21] = Therapeutic index, ratio of CC50 for human PBMC to EC50 for HIV1 93BR023 infected in human PBMC; conditions: read-out: TI; outline: as §4
# [22] = Therapeutic index, ratio of CC50 for human PBMC to EC50 for HIV1 93TH074 infected in human PBMC; conditions: read-out: TI; outline: as §3
# [23] = Therapeutic index, ratio of CC50 for human PBMC to EC50 for HIV1 CMU06 infected in human PBMC; conditions: read-out: TI; outline: as §3
# [24] = test system: Human immunodeficiency virus 1; assay: Antiviral activity against HIV1 NL4-3 infected in HEK293 cells assessed as inhibition of viral p24 antigen production after 72 hrs
smiles,measurement,setting,value
CC(C)(C)c1ccc(C(Cn2cccc(C(F)(F)F)c2=O)NC2Cc3ccccc3C2)cc1 (centres undefined),EC50,[1],17 nM
same,EC50,[2],> 20000 nM
same,EC50,[3],> 16000 nM
same,EC50,[4],210 nM
same,selectivity ratio,[5],90
same,inhibition (INH),[6],92%
same,inhibition,[7],Active
same,EC50,[8],206 nM
same,Ratio EC50,[9],>16
same,EC50,[10],7000 nM
same,EC50,[11],> 17000 nM
same,EC50,[12],> 17000 nM
same,EC50,[13],5 nM
same,EC50,[14],> 17000 nM
same,selectivity ratio,[15],53
same,selectivity ratio,[16],155
same,selectivity ratio,[17],< 1
same,selectivity ratio,[18],< 1
same,selectivity ratio,[19],< 1
same,selectivity ratio,[20],2430
same,selectivity ratio,[21],< 1
same,selectivity ratio,[22],142
same,selectivity ratio,[23],14
same,inhibition,[24],inactive
